The structures appear in SMILES notation. Activity calls are given as the source filed them. The rule behind the calls is not given here.

Our source for the IC50 and inhibition values is ChEMBL document CHEMBL2029346, “Discovery and synthesis of hydronaphthoquinones as novel proteasome inhibitors” (J Med Chem, 2012).

Experiment [1] can be described thus: Inhibition of chymotrypsin-like activity of proteasome by fluorogenic assay. The experiment is classed as subcellular. The method, boiled down: (§1)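 Purified rabbit 20S proteasome; CT-L activity measured by fluorogenic assay. Compounds were first screened for % CT-L inhibition, then dose-response runs gave IC50.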
The species entered for experiment [2] is Oryctolagus cuniculus. Put plainly: Inhibition of rabbit 20S proteasome activity at 10 uM after 30 mins. The method, boiled down: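 Purified rabbit 20S proteasome (1.5 nM final) was preincubated with compound at 10 μM, or 0.1% DMSO vehicle, in 50 mM Tris-HCl pH 7.6 at room temperature for 30 min. Chymotrypsin-like activity was then read by fluorogenic assay before dialysis (t = 0) and normalized to the DMSO control.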

The species named for experiment [3] is Oryctolagus cuniculus. The experiment in a line: Irreversible inhibition of rabbit 20S proteasome activity at 10 uM after 30 mins measured after 4 hrs of dialysis. The method, boiled down: (§2)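 Compound at 10 μM or 0.1% DMSO was preincubated with 1.5 nM rabbit 20S proteasome in 50 mM Tris-HCl pH 7.6 for 30 min at room temperature. Mixtures were dialysed (3500 MWCO) against the same buffer at 4 °C and sampled at 0, 0.5, 1, 4, 8 and 18 h. CT-L activity was normalized to DMSO control.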

Experiment [4] is described as follows: Inhibition of trypsin-like activity of proteasome at 10 uM by fluorogenic assay. Format: subcellular.
Experiment [5] in a line: Inhibition of chymotrypsin-like activity of proteasome at 10 uM by fluorogenic assay. Format: subcellular. The method, boiled down: as §1
The nature of experiment [6]: Inhibition of trypsin-like activity of proteasome by fluorogenic assay. The experiment is classed as subcellular.
The nature of experiment [7]: Inhibition of chymotrypsin-like activity of proteasome in human MDA-MB-468 cells after 48 hrs. The method, boiled down: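 MDA-MB-468 cells grown in DMEM with 10% FCS, penicillin/streptomycin, at 37 °C in 5% CO2. They were exposed to a range of concentrations or DMSO vehicle for 48 h, lysed in Tris pH 8.0/EDTA/NaCl/0.5% NP-40 for 30 min at 4 °C, and spun at 12000g. CT-L activity was read fluorogenically on 5 μg lysate, with lysate replacing purified proteasome.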

A short description of experiment [8]: Inhibition of postglutamylpeptidase hydrolysis-like activity of proteasome by fluorogenic assay. Format: subcellular.
The species named for experiment [9] is Oryctolagus cuniculus. Put plainly: Irreversible inhibition of rabbit 20S proteasome activity at 10 uM after 30 mins measured after 0.5 to 18 hrs of dialysis. In short, it runs like this:
as §2

The nature of experiment [10]: Inhibition of chymotrypsin-like activity of proteasome in human MDA-MB-231 cells after 48 hrs. The method, boiled down:
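MDA-MB-231 cells exposed to a range of concentrations or DMSO vehicle for 48 h, then lysed (Tris pH 8.0, EDTA, NaCl, 0.5% NP-40). CT-L activity was measured fluorogenically using 5 μg lysate; IC50 derived.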

Experiment [11] relates to MDA-MB-468. The experiment in a line: Inhibition of chymotrypsin-like activity of proteasome in human MDA-MB-468 cells assessed as accumulation of ubiquitinated cellular proteins after 11 hrs by Western blotting. In short, it runs like this: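 MDA-MB-468 cells (DMEM, 10% FCS, 37 °C, 5% CO2) given varying concentrations or DMSO for 11 h, then lysed in NP-40 buffer. Lysate (30 μg) was run on SDS-PAGE, transferred to nitrocellulose, probed with anti-ubiquitin, and detected by ECL.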

In experiment [12] the test system is MDA-MB-468. The experiment in a line: Antiproliferative activity against human MDA-MB-468 cells after 11 hrs by MTT assay. Format: functional, cell-based. To be noted: MDA-MB-468, 11 h. The method, boiled down: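 MDA-MB-468 human breast cancer cells grown in DMEM with 10% FCS and penicillin/streptomycin at 37 °C, 5% CO₂. Cells plated, attached overnight, then exposed to varying compound concentrations or vehicle (DMSO) for 11 h.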

A short description of experiment [13]: Inhibition of chymotrypsin-like activity of proteasome in human MDA-MB-468 cells after 11 hrs by fluorogenic assay in whole cell extracts. The following applies: MDA-MB-468, 11 h.

In the case of `O=S(=O)(Nc1ccc(O)c2ccccc12)c1cccs1`, the 50% inhibitory concentration (IC50) in [1] is above 30000 nM.
Consider `CC(C)C[C@H](NC(=O)[C@H](Cc1ccccc1)NC(=O)c1cnccn1)B(O)O`, for which the inhibition in the experiment filed under Oryctolagus cuniculus [2] was determined as 87%. In the experiment listed under Oryctolagus cuniculus [3], the inhibition entry was “inactive”.
With `O=S(=O)(Nc1cc(Sc2ncn[nH]2)c(O)c2ccccc12)c1ccn(S(=O)(=O)c2ccccc2)c1`, the inhibition in experiment [4] is below 70%; in experiment [5], above 70%. Further, the 50% inhibitory concentration (IC50) in experiment [1] turned out to be 1610 nM.
Take `O=C(O)CSc1ccc(NS(=O)(=O)c2cccs2)c2ccccc12`: the 50% inhibitory concentration (IC50) in experiment [1] was above 100000 nM.
Consider `O=S(=O)(Nc1cc(Sc2ncn[nH]2)c(O)c2ccccc12)c1cccc2ccccc12`, for which the inhibition in experiment [4] was below 70%; in [5], above 70%. This molecule came in with a 50% inhibitory concentration (IC50) in experiment [1] of 650 nM.
On to `O=S(=O)(Nc1cc(Sc2nnn[nH]2)c(O)c2ccccc12)c1ccc(Cl)s1`, for which the results for the IC50 in experiment [6] and in experiment [1] were 1100 nM and 630 nM, respectively. Further, in [5], the inhibition is above 70%.
`O=S(=O)(Nc1cc(Cl)c(O)c2ccccc12)c1cccs1` had a concentration for half-maximal inhibition (IC50) in experiment [1] above 30000 nM.
On to `CCSc1cc(NS(=O)(=O)c2cccs2)c2ccccc2c1O`, for which the IC50 in [1] was above 5000 nM.
With `O=S(=O)(Nc1cc(Sc2nnn[nH]2)c(O)c2ccccc12)c1ccc(Oc2ccccc2)cc1`, the results for the IC50 in experiment [6] and in experiment [1] were 1300 nM and 220 nM, respectively. This molecule also displayed an inhibition in [5] above 70%.
The corresponding values for `O=S(=O)(Nc1cc(Sc2nnn[nH]2)c(O)c2ccccc12)c1ccc(-c2ccccc2)s1` are 550 nM, 230 nM and above 70%.
Consider `O=S(=O)(Nc1cc(Sc2ncn[nH]2)c(O)c2ccccc12)c1ccc(-c2ccc(F)cc2)cc1`, for which the IC50 in experiment [6] was 2370 nM; in experiment [1], 180 nM. Also, the inhibition in experiment [5] was above 70%.
The matching figures for `O=S(=O)(Nc1cc(Sc2ncn[nH]2)c(O)c2ccccc12)c1ccc(-c2ccccc2)s1`: 2350 nM, 730 nM and above 70%.
The molecule `O=C(O)CS(=O)(=O)c1cc(NS(=O)(=O)c2cccs2)c2ccccc2c1O` returned a 50% inhibitory concentration (IC50) in experiment [1] above 100000 nM.
In the case of `O=C(O)CSc1cc(NS(=O)(=O)c2cccs2)c2ccccc2c1O`, the inhibition in experiment [4] is below 70%; in the experiment listed under Oryctolagus cuniculus [2], 68%; in experiment [5], above 70%. The half-maximal inhibitory concentration (IC50) in experiment [7] worked out at 7220 nM; in experiment [8], 8100 nM; in experiment [1], 3000 nM; in experiment [10], 3540 nM. The inhibition result in the experiment filed under Oryctolagus cuniculus [9] is “Active”.
Take `O=S(=O)(Nc1cc(Sc2nnn[nH]2)c(O)c2ccccc12)c1cccs1`: the IC50 in [6] is 200 nM; in [1], 510 nM. The inhibition in experiment [5] was above 70%.
With `O=S(=O)(Nc1cc(Sc2nnn[nH]2)c(O)c2ccccc12)c1ccc(-c2ccc(C(F)(F)F)cc2)cc1`, the IC50 was determined as 1010 nM in [7]; 17000 nM in the experiment with MDA-MB-468 [12]; 1140 nM in [6]; 880 nM in [1]; 15600 nM in experiment [13]; 440 nM in [10]. Moreover, the inhibition entry was “Dose-dependent effect” in the experiment on MDA-MB-468 [11], 73% in the experiment filed under Oryctolagus cuniculus [2] and above 70% in experiment [5]. In addition, in the experiment listed under Oryctolagus cuniculus [9], the inhibition entry is “Active”.
Turning to `O=S(=O)(Nc1cc(Sc2ncn[nH]2)c(O)c2ccccc12)c1ccc(C2CCCCC2)cc1`, the half-maximal inhibitory concentration (IC50) in experiment [6] was determined as 7000 nM; in experiment [1] it was 300 nM. Further, in [5], the inhibition was above 70%.
In the case of `Cn1nnnc1Sc1cc(NS(=O)(=O)c2cccs2)c2ccccc2c1O`, the values for the inhibition in experiment [4] and in experiment [5] were below 70% and above 70%, respectively. Also, in experiment [1], 4200 nM corresponded to half-maximal inhibition (IC50).
The corresponding values for `O=S(=O)(Nc1cc(Sc2ncn[nH]2)c(O)c2ccccc12)c1ccc(S(=O)(=O)c2ccccc2)s1` are below 70%, above 70% and 1970 nM.
Take `O=S(=O)(Nc1cc(Sc2ncn[nH]2)c(O)c2ccccc12)c1ccc(Oc2ccccc2)cc1`: the half-maximal inhibitory concentration (IC50) in [6] came out at 4200 nM; in experiment [1], 150 nM. Besides, the inhibition in experiment [5] was above 70%.
With `O=S(=O)(Nc1cc(Sc2nnn[nH]2)c(O)c2ccccc12)c1ccc(-c2ccccc2)cc1`, the IC50 in experiment [6] turned out to be 4800 nM; in experiment [1] it was 220 nM. In experiment [5], this molecule gave an inhibition above 70%.
The corresponding values for `CCCCCc1ccc(S(=O)(=O)Nc2cc(Sc3nnn[nH]3)c(O)c3ccccc23)cc1` are 1450 nM, 470 nM and above 70%.
With `O=S(=O)(Nc1cc(Sc2ncn[nH]2)c(O)c2ccccc12)c1ccc2ccccc2c1`, the IC50 in experiment [6] came out at 2000 nM; in experiment [1], 300 nM. For the same molecule, the inhibition in experiment [5] is above 70%.
`O=C(O)c1ccccc1Sc1cc(NS(=O)(=O)c2cccs2)c2ccccc2c1O`: the values for the inhibition in [4] and in [5] were below 70% and above 70%, respectively. Further, half-maximal inhibition in experiment [1] (IC50) required 4050 nM.
Consider `O=S(=O)(Nc1cc(Sc2nnn[nH]2)c(O)c2ccccc12)c1ccc(Cl)c(Cl)c1`, for which the IC50 in experiment [6] came to 570 nM; in experiment [1], 540 nM. In experiment [5], this molecule had an inhibition above 70%.
On to `O=S(=O)(Nc1cc(Sc2ncn[nH]2)c(O)c2ccccc12)c1cccs1`, for which the inhibition in experiment [4] is below 70%; in experiment [5] it was above 70%.
Turning to `O=S(=O)(Nc1cc(Sc2nnn[nH]2)c(O)c2ccccc12)c1ccc2ccccc2c1`, the values for the 50% inhibitory concentration (IC50) in experiment [6] and in experiment [1] were 1350 nM and 400 nM, respectively. For the same molecule, the inhibition in experiment [5] was above 70%.
As to `O=S(=O)(Nc1cc(I)c(O)c2ccccc12)c1cccs1`, the IC50 in [1] was above 30000 nM.
Turning to `O=S(=O)(Nc1cc(Sc2nnn[nH]2)c(O)c2ccccc12)c1ccccc1`, the values for the half-maximal inhibitory concentration (IC50) in experiment [6] and in experiment [1] were 1380 nM and 600 nM, respectively. The same molecule registered an inhibition in [5] above 70%.
`O=S(=O)(Nc1cc(SCCO)c(O)c2ccccc12)c1cccs1` yielded an IC50 in experiment [1] above 5000 nM.
With `COc1ccc(-c2ccc(S(=O)(=O)Nc3cc(Sc4nnn[nH]4)c(O)c4ccccc34)cc2)cc1`, the results for the IC50 in experiment [6] and in experiment [1] were 2800 nM and 400 nM, respectively. This molecule returned an inhibition in experiment [5] above 70%.
For `CCOc1cc(NS(=O)(=O)c2cccs2)c2ccccc2c1O`, in experiment [1], the IC50 was above 5000 nM.
With `O=S(=O)(Nc1cc(Sc2ncn[nH]2)c(O)c2ccccc12)c1ccc(-c2ccccc2)cc1`, the IC50 in experiment [6] came to 4220 nM; in [1] it was 280 nM. The inhibition in experiment [5] was above 70%.
`CN(C)C(=O)CCSc1cc(NS(=O)(=O)c2cccs2)c2ccccc2c1O`: in experiment [1], the IC50 was above 5000 nM.
On the same count and under the same terms, the same measure for `O=S(=O)(Nc1cc(Br)c(O)c2ccccc12)c1cccs1`: above 30000 nM.
On the same count and under the same terms, the same measure for `CCOC(=O)CSc1cc(NS(=O)(=O)c2cccs2)c2ccccc2c1O`: above 10000 nM.
Same read-out and setting: then `O=C(O)CCSc1cc(NS(=O)(=O)c2cccs2)c2ccccc2c1O`, with 5700 nM.
On to `O=S(=O)(Nc1cc(Sc2nnn[nH]2)c(O)c2ccccc12)c1ccc(-c2ccc(F)cc2)cc1`, for which the concentration for half-maximal inhibition (IC50) was determined as 2000 nM in experiment [6] and 230 nM in [1]. The same molecule gave an inhibition in experiment [5] above 70%.
The corresponding values for `O=S(=O)(Nc1cc(Sc2ncn[nH]2)c(O)c2ccccc12)c1ccc(-c2ccc(C(F)(F)F)cc2)cc1` are 7200 nM, 2470 nM and above 70%.
The matching figures for `O=S(=O)(Nc1cc(Sc2nnn[nH]2)c(O)c2ccccc12)c1ccc(C2CCCCC2)cc1`: 1850 nM, 230 nM and above 70%.
The matching figures for `O=S(=O)(Nc1cc(Sc2nnn[nH]2)c(O)c2ccccc12)c1ccc(Cl)cc1`: 750 nM, 570 nM and above 70%.
Turning to `O=S(=O)(Nc1cc(Sc2nnn[nH]2)c(O)c2ccccc12)c1ccc(-c2ccccn2)s1`, the IC50 was 1550 nM in experiment [6] and 480 nM in experiment [1]. Also, in experiment [5], the inhibition is above 70%.
Molecule `O=C(O)COc1cc(NS(=O)(=O)c2cccs2)c2ccccc2c1O` returned an IC50 in [1] above 100000 nM.
The molecule `CNC(=O)CCSc1cc(NS(=O)(=O)c2cccs2)c2ccccc2c1O` had an IC50 in [1] above 5000 nM.
